28 compounds from ChEMBL document CHEMBL3112485, “7-Chloroquinolinotriazoles: synthesis by the azide-alkyne cycloaddition click chemistry, antimalarial activity, cytotoxicity and SAR studies” (Eur J Med Chem, 2014) can be followed below.

The nature of series [1]: Cytotoxicity against human HepG2 cells after 24 hrs by MTT assay. The format is cell-based. For orientation: Formazan colour is commonly taken as a measure of viable cells.
For series [2], the system named is Plasmodium falciparum. Description: Antimalarial activity against chloroquine-resistant and mefloquine-sensitive Plasmodium falciparum W2 infected in human erythrocytes after 48 hrs by HRP2-ELISA. The format is functional, organism-based. The conditions noted are these: W2, 48 h. In a few lines: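 Ring-stage cultures sorbitol-synchronized; RBC suspension at 0.05% parasitemia, 1.5% hematocrit in RPMI with 10% human plasma, exposed to serial compound concentrations 48 h. Background wells harvested at 24 h and subtracted. Freeze-thaw lysis, then anti-HRP2 sandwich ELISA with TMB, absorbance 450 nm. IC50 from sigmoidal dose-response versus drug-free and standard-drug controls; triplicate per concentration, experiments in duplicate.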
Background: In an ELISA, binding on a coated surface is turned into a signal by an enzyme label.

Series [3] in a line: Selectivity index, ratio of CC50 for human HepG2 cells to IC50 for chloroquine-resistant and mefloquine-sensitive Plasmodium falciparum W2. The format is functional.

What is called CC50 is the concentration at which the toxic effect on the cells reaches its halfway point. On to `O=C(OCc1cn(-c2ccnc3cc(Cl)ccc23)nn1)c1ccc(Cl)cc1`, for which it took 484 µM to reach half-maximal cytotoxicity in series [1] (CC50 at 24 h). The IC50 in series [2] (read-out: IC50) is 22.5 µM; in series [2] (read-out: pIC50 (converted)), 22.9 µM. Moreover, the “Ratio CC50/IC50” value in series [3] is 21.5.

With `CN(C)Cc1cn(-c2ccnc3cc(Cl)ccc23)nn1`, in series [1], the CC50 at 24 h worked out at 1850 µM. The figures for the IC50 in series [2] (read-out: IC50) and in series [2] (read-out: pIC50 (converted)) were 27.4 µM and 26.9 µM, respectively. For the same compound, in series [3], the “Ratio CC50/IC50” value came to 67.5.

Turning to `CCc1ccccc1C(=O)OCc1cn(-c2ccnc3cc(Cl)ccc23)nn1`, the CC50 at 24 h in series [1] is over 2550 µM. Further, the IC50 in series [2] (read-out: IC50) was over 128 µM. Moreover, the “Ratio CC50/IC50” value in series [3] is reported as under 20.

In turn, `O=C(OCc1cn(-c2ccnc3cc(Cl)ccc23)nn1)c1ccc(C(F)(F)F)cc1` returned a CC50 at 24 h in series [1] of 1070 µM. Further, the IC50 in series [2] (read-out: IC50) was over 116 µM. In series [3], the “Ratio CC50/IC50” value is under 9.2.

In turn, `Clc1ccc2c(-n3cc(CN4CCOCC4)nn3)ccnc2c1` came in with a CC50 at 24 h in series [1] of over 3040 µM. Moreover, the IC50 in series [2] (read-out: IC50) is over 152 µM. Further, in series [3], the “Ratio CC50/IC50” value was under 20.

Compound `CCc1ccc(C(=O)OCc2cn(-c3ccnc4cc(Cl)ccc34)nn2)cc1` registered a CC50 at 24 h in series [1] of over 2550 µM. For the same compound, the IC50 in series [2] (read-out: IC50) is over 128 µM. The “Ratio CC50/IC50” value in series [3] was under 20.

In turn, `COc1ccc2cc(-c3cn(-c4ccnc5cc(Cl)ccc45)nn3)ccc2c1` registered a CC50 at 24 h in series [1] of over 2590 µM. In series [2] (read-out: IC50), the IC50 was over 129 µM. Moreover, in series [3], the “Ratio CC50/IC50” value was under 20.

In series [1], `CCN(CC)CCCC(C)Nc1ccnc2cc(Cl)ccc12` (configuration not stated) [CHLOROQUINE] showed a CC50 at 24 h of 810 µM.

`COc1c(F)c(F)cc(C(=O)OCc2cn(-c3ccnc4cc(Cl)ccc34)nn2)c1F`: in series [1], the CC50 at 24 h was over 2230 µM. Besides, the IC50 in series [2] (read-out: IC50) is over 112 µM. The “Ratio CC50/IC50” value in series [3] is given as under 20.

Turning to `Clc1ccc2c(-n3cc(CN4CCCCC4)nn3)ccnc2c1`, the CC50 at 24 h in series [1] amounted to 1110 µM. The IC50 in series [2] (read-out: IC50) is over 153 µM. Besides, the “Ratio CC50/IC50” value in series [3] was under 7.2.

`O=C(OCCCc1cn(-c2ccnc3cc(Cl)ccc23)nn1)c1ccc(C(F)(F)F)cc1` showed a CC50 at 24 h in series [1] of over 2170 µM. Also, the IC50 in series [2] (read-out: IC50) was over 109 µM. Moreover, the “Ratio CC50/IC50” value in series [3] is reported as under 20.

Regarding `CN(C)c1ccc(-c2cn(-c3ccnc4cc(Cl)ccc34)nn2)cc1`, the CC50 at 24 h in series [1] is over 2860 µM. Also, the IC50 was 40.3 µM in series [2] (read-out: IC50) and 39.8 µM in series [2] (read-out: pIC50 (converted)). In series [3], the “Ratio CC50/IC50” value was over 71.1.

Take `CCc1ccc(C(=O)OCCCc2cn(-c3ccnc4cc(Cl)ccc34)nn2)cc1`: the half-maximal cytotoxic concentration (CC50) at 24 h in series [1] is over 2550 µM. Moreover, the IC50 in series [2] (read-out: IC50) is over 119 µM. For the same compound, the “Ratio CC50/IC50” value in series [3] is under 21.4.

Compound `CC(C)(O)c1cn(-c2ccnc3cc(Cl)ccc23)nn1` displayed a CC50 at 24 h in series [1] of 442 µM. In addition, the IC50 in series [2] (read-out: IC50) came to 90.3 µM. Besides, in series [3], the “Ratio CC50/IC50” value is on record as 4.9.

`O=C(OCc1cn(-c2ccnc3cc(Cl)ccc23)nn1)c1ccccc1` returned a CC50 at 24 h in series [1] of over 2750 µM. For the same compound, the IC50 in series [2] (read-out: IC50) was over 137 µM. In addition, in series [3], the “Ratio CC50/IC50” value is under 20.

In turn, `O=C(OCCCc1cn(-c2ccnc3cc(Cl)ccc23)nn1)c1ccccc1` registered a CC50 at 24 h in series [1] of 1200 µM. In series [2] (read-out: IC50), the IC50 was over 128 µM. Besides, in series [3], the “Ratio CC50/IC50” value is under 9.4.

As to `COc1ccc(C(=O)OCCCc2cn(-c3ccnc4cc(Cl)ccc34)nn2)cc1`, the CC50 at 24 h in series [1] was 347 µM. For the same compound, the IC50 in series [2] (read-out: IC50) was over 113 µM. For the same compound, in series [3], the “Ratio CC50/IC50” value is reported as under 3.

For the compound `Clc1ccc2c(-n3cc(-c4ccccc4)nn3)ccnc2c1`, the midpoint of cytotoxicity in series [1], the CC50 at 24 h, lay at 574 µM. The IC50 in series [2] (read-out: IC50) is over 80 µM. Moreover, the “Ratio CC50/IC50” value in series [3] is reported as under 7.2.

In series [1], `Cc1ccc(-c2cn(-c3ccnc4cc(Cl)ccc34)nn2)cc1` had a CC50 at 24 h of 352 µM. Besides, the IC50 in series [2] (read-out: IC50) was over 156 µM. The “Ratio CC50/IC50” value in series [3] was under 2.2.

Compound `Fc1ccc(-c2cn(-c3ccnc4cc(Cl)ccc34)nn2)cc1` registered a CC50 at 24 h in series [1] of over 3090 µM. Moreover, the IC50 in series [2] (read-out: IC50) was over 154 µM. Moreover, the “Ratio CC50/IC50” value in series [3] is reported as under 20.

`Clc1ccc2c(-n3cc(C4CCCCC4)nn3)ccnc2c1` showed a CC50 at 24 h in series [1] of over 3200 µM. Moreover, the IC50 in series [2] (read-out: IC50) was over 80 µM. The “Ratio CC50/IC50” value in series [3] is listed as under 40.

The compound `CC(C)(C)c1ccc(C(=O)OCCCc2cn(-c3ccnc4cc(Cl)ccc34)nn2)cc1` registered a CC50 at 24 h in series [1] of over 2230 µM. Moreover, in series [2] (read-out: IC50), the IC50 was over 112 µM. Further, in series [3], the “Ratio CC50/IC50” value was under 20.

In turn, `CCN(CC)Cc1cn(-c2ccnc3cc(Cl)ccc23)nn1` had a CC50 at 24 h in series [1] of 1850 µM. Further, in series [2] (read-out: IC50), the IC50 is over 166 µM. In addition, in series [3], the “Ratio CC50/IC50” value is under 11.2.

For the compound `CC(C)(C)c1ccc(C(=O)OCc2cn(-c3ccnc4cc(Cl)ccc34)nn2)cc1`, the CC50 at 24 h in series [1] was over 2380 µM. Further, the IC50 in series [2] (read-out: IC50) is over 119 µM. Moreover, in series [3], the “Ratio CC50/IC50” value is given as under 20.

`OCCCc1cn(-c2ccnc3cc(Cl)ccc23)nn1` yielded a CC50 at 24 h in series [1] of 151 µM. Moreover, the figures for the IC50 in series [2] (read-out: IC50) and in series [2] (read-out: pIC50 (converted)) were 9.6 µM and 10 µM, respectively. Further, the “Ratio CC50/IC50” value in series [3] came to 15.7.

`COc1ccc(C(=O)OCc2cn(-c3ccnc4cc(Cl)ccc34)nn2)cc1` came in with a half-maximal cytotoxic concentration (CC50) at 24 h in series [1] of 303 µM. For the same compound, the IC50 in series [2] (read-out: IC50) is over 127 µM. For the same compound, the “Ratio CC50/IC50” value in series [3] is under 2.4.

For the compound `OC1CCN(Cc2cn(-c3ccnc4cc(Cl)ccc34)nn2)CC1`, the 50% cytotoxic concentration (CC50) at 24 h in series [1] is 930 µM. Further, the IC50 was 40.9 µM in series [2] (read-out: IC50) and 40.7 µM in series [2] (read-out: pIC50 (converted)). The “Ratio CC50/IC50” value in series [3] was 22.7.

As for `Cc1ccc(C(=O)OCCCc2cn(-c3ccnc4cc(Cl)ccc34)nn2)cc1`, in series [1], the CC50 at 24 h was over 2460 µM. For the same compound, in series [2] (read-out: IC50), the IC50 was over 123 µM. In addition, in series [3], the “Ratio CC50/IC50” value is on record as under 20.
